PKA-R1A activ = activates the PKA-R1A holoenzyme complex; P00514+P68181; PKA-R1A dissociation, Cy5-IP20 fluorescence polarization; scaled: DMSO 0%, 113 µM cGMP 100%; activation, % at 11.4 µM; actives 0.083% (n = 340,000); AID 504707;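 active means percent activation above the mean of all tested compounds plus 3 SD, cut at about 19% in these data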;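 further: higher means more PKAc released from R1A so a rise in polarization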
CSN inh = CSN deneddylation inhibition; Purified CSN, SCF-Nedd8-OG deneddylation, fluorescence polarization; inhibition, % at 12.5 µM; actives 0.38% (n = 360,000);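 active means pattern-corrected inhibition above about 35%, with an unprinted fluorescence ratio check between 0.5 and 1.5, limit read from the data, passing the limit was not always enough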;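 further: 0% = enzyme with substrate and 100% = substrate without enzyme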
Target sequence (Q92905 whole entry, looked up, one chain of several): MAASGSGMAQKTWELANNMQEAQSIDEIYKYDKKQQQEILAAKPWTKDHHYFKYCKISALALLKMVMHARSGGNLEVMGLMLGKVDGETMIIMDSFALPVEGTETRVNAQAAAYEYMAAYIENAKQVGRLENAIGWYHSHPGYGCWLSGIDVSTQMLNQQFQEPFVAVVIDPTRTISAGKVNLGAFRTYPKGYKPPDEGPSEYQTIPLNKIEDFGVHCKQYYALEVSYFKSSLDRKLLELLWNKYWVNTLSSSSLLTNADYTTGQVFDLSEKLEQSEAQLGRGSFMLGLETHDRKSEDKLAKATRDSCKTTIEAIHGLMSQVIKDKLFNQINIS
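Assay system: HEK293T-derived human Csn5 enzyme; quantity: 0.24 nM enzyme; medium: Tris/NaCl/DTT buffer, pH 7.5; also added: substrate SCFSkp2-Nedd8OG, 10 nM; doses: 12.5 µM compound; schedule: 90 min reaction at room temperature; signal: FP; read-out: % inhibition of substrate cleavage by Csn5; benchmarks: substrate-only high control, full reaction low control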
HNF4A DNA FP = change in binding of human HNF4 alpha to DNA. HNF4a-FITC DNA binding, fluorescence polarization, 1 h. AID 1224865. activity change, % at 10 µM. actives 0.3% (n = 360,000); in the data active means activity change above about 30%, passing the limit was not always enough
Rpn11 inh = Rpn11 (human) deubiquitinase inhibition. human 26S proteasome, Ub4-pepOG fluorescence polarization; 20S core pre-blocked with epoxomicin. actives 0.59% (n = 360,000). calls only at 20 µM;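 active means inhibition at 20 µM, scaled to each plate's controls, above about 33%, limit read from the data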
Target sequence (O00487 whole entry, looked up): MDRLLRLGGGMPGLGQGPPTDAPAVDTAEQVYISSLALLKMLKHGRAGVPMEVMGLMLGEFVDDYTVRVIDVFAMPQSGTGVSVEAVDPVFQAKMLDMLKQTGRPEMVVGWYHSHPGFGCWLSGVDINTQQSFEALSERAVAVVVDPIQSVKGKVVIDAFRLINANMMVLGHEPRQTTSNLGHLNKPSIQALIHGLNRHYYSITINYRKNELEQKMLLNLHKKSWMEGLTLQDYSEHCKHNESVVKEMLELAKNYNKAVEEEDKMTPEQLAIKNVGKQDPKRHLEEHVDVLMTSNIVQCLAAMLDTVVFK
TPT1 inh = blocks Candida albicans tRNA 2'-phosphotransferase. AID 1962. recombinant caTPT1, FP RNA substrate dephosphorylation. inhibition, % at 5 µM. actives 0.81% (n = 300,000);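 active means inhibition above the mean of all tested compounds plus 3 SD, set per screening campaign, cut at about 24% in these data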;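 further: plate controls were DMSO alone for no effect and ferristatin control at 100 nM for full effect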
PKA-R2B activ = activates the human PKA-R2B holoenzyme complex; AID 504700; activation, % at 11.4 µM; actives 0.079% (n = 340,000); P22694+P31323; PKA-R2B holoenzyme dissociation, Cy5-IP20 fluorescence polarization; R2B truncated from residue 108, S112A mutant; 0% DMSO only, 100% 113 µM cGMP;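 active means activation above a cutoff set at the mean over all compounds plus 3 SD, cut at about 18% in these data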;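 further: higher means more holoenzyme dissociation and a rise in polarization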
Rpn11 inh conf = confirmation of human proteasome Rpn11 inhibitors | shares compounds with Rpn11 inh | purified human 26S proteasome, Ub4-pepOG fluorescence polarization; proteasome pretreated with epoxomicin | inhibition, % at 20 µM | actives 29% (n = 1,900)
MMP-2 counter-1 = counter-screen for RPN11 inhibitors: inhibition of human MMP-2; shares compounds with Rpn11 inh; recombinant MMP-2, FRET peptide cleavage fluorescence; inhibition, % at 20 µM; actives 4% (n = 1,900);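 further: human MMP-2 activated beforehand with APMA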
Thrombin FP = counter-screen for RPN11 inhibitors: inhibition of bovine thrombin. shares compounds with Rpn11 inh. bovine thrombin cleavage of Ub4-pepOG, fluorescence polarization. inhibition, % at 20 µM. actives 13% (n = 1,900);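 active means mean inhibition at least 40% at 20 µM, or signal 3 deviations below plate average, so some actives read negative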;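 further: plate controls were thrombin with DMSO for no effect and buffer wells lacking thrombin for full effect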
CSN5 deneddyl = Csn5 (human) deneddylation inhibition, single-concentration validation. Csn5 deneddylation of SCF-Nedd8OG, fluorescence polarization, 90 min. AID 720654. actives 62% (n = 540). inhibition, % at 16.6 µM. shares compounds with CSN inh; in the data active means inhibition above about 50%;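 further: 0% = DMSO with enzyme and 100% = no enzyme wells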
MMP-2 counter-2 = MMP-2 (human) inhibition, counter-screen for CSN hits | recombinant MMP-2, FRET substrate fluorescence, 60 min | actives 33% (n = 540) | shares compounds with CSN inh | inhibition, % at 16.6 µM;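 active means corrected plate-normalized z-score of 5 or more, or -5 or less, or inhibition of 15% or more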;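 further: plate controls were DMSO wells with enzyme for no effect and buffer wells lacking MMP-2 for full effect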
Thrombin counter = thrombin (bovine) inhibition, counter-screen for CSN hits; shares compounds with CSN inh; bovine thrombin cleavage of Ub4-pepOG, fluorescence polarization; inhibition, % at 16.6 µM; actives 49% (n = 540);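 active means inhibition at or above a set limit, with a fluorescence interference ratio between 0.5 and a set maximum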
HNF4A confirm = change in binding of human HNF4 alpha to DNA, retest; shares compounds with HNF4A DNA FP; HNF4A-FITC DNA binding, fluorescence polarization, 1 h; activity change, % at 12.5 µM; actives 99% (n = 210); AID 1224897; call rule not given here
Starred values were filed as active, the others as inactive; i = inactive; / = not tested or not shown; + = active, no number. In the library only some 1.6% were active in any assay of this set; here they are far more common. Unless noted, no stated cut-off is given here; in the data, active means inhibition above about 40%; inactive means the rest.

SMILES | PKA-R1A activ | CSN inh | HNF4A DNA FP | Rpn11 inh | TPT1 inh | PKA-R2B activ | Rpn11 inh conf | MMP-2 counter-1 | Thrombin FP | HNF4A confirm | others
COCC(C)n1c(C)cc(C(=O)COC(=O)c2c(NC(C)=O)sc(C)c2C)c1C (stereo unspecified) | 3 | 26 | 37* | + | -3 | -15 | -11 | -184 | -23 | 51*
COc1ccc(CC(=O)Nc2ccc(-c3nnc(-c4ccccc4)o3)cc2)cc1OC | -10 | 46* | 36* | + | 1 | 3 | 22 | 14 | -17 | 73*
CN(C)c1ccc(/C=C(\C#N)C(=O)OCC(=O)N(C)C2CCS(=O)(=O)C2)cc1 (stereo unspecified) | -4 | 22 | 42* | + | / | 3 | 61* | -5 | 56* | 75*
O=C(NNC(=O)c1nc2ccccc2[nH]1)OCc1ccccc1 | 7 | -4 | 4 | i | / | 4 | / | / | / | /
COc1cc2c(cc1OC)C(c1cc3cccc(C)c3[nH]c1=O)N(C(=O)c1ccco1)CC2 (stereo unspecified) | -10 | 0 | -1 | i | -7 | 14 | / | / | / | /
S=c1[nH]nc(-c2cc(-c3ccccc3)n[nH]2)n1/N=C/c1c(Cl)cccc1Cl | 1 | 46* | -6 | + | -1 | -9 | 87* | 45* | 52* | /
COc1cc2c(cc1OC)C(c1cc3cc4c(cc3[nH]c1=O)OCO4)N(C(=O)C(C)C)CC2 (stereo unspecified) | 1 | 3 | -2 | i | -1 | 6 | / | / | / | /
Cc1nnsc1C(=O)N/N=C/c1ccccc1 | -3 | -4 | -5 | i | 5 | -7 | / | / | / | /
COC(=O)Cc1ccc(NC(=S)Nc2ccc(N3CCOCC3)cc2)cc1 | -2 | -2 | 0 | i | -2 | -11 | / | / | / | /
Cc1ccc(C(=O)Nc2nc3c(s2)CCCC3)o1 | -12 | -3 | 1 | i | -3 | -5 | / | / | / | /
S=c1[nH]nc(-c2cc(-c3ccccc3)n[nH]2)n1/N=C/c1ccc(Br)s1 | -5 | 36* | 12 | + | 1 | 5 | 91* | 5 | 49* | / | CSN5 deneddyl=82*;MMP-2 counter-2=21*;Thrombin counter=2
COc1ccc(N(CC(=O)NC2CCCCC2)C(=O)CNC(=O)c2ccco2)cc1OC | -6 | 2 | 2 | i | 0 | 4 | / | / | / | /
Cc1[nH]nc2c1C(c1ccc(F)cc1)C(C#N)=C(N)O2 (stereo unspecified) | 1 | 2 | 0 | i | 1 | -1 | / | / | / | /
CC(C)C(=O)Nc1ccc(-c2nnc(-c3ccccc3)o2)cc1 | 11 | -3 | -1 | i | / | -2 | / | / | / | /
C/C(=N\NC(=O)c1ccc(OC2OCCOC2Oc2ccc(C(=O)N/N=C(\C)c3ccncc3)cc2)cc1)c1ccncc1 (stereo unspecified) | -1 | 99* | 157* | + | 2 | 7 | 192* | -489 | 51* | 204*
C=CCN1C=C/C(=C\C=C(C#N)C#N)c2ccccc21 | 9 | 35* | 94* | + | 16 | 4 | 90* | -37 | 89* | 111*
O=C(COc1ccc2c(-c3ccccc3)cc(=O)oc2c1)NCc1ccccn1 | -6 | -3 | 1 | i | -1 | -7 | / | / | / | /
Cc1cccc(NC(=O)c2cc3c(=O)n4ccccc4nc3s2)c1 | -5 | 9 | 45* | + | -1 | 3 | 7 | -84 | -21 | 55*
CCN1/C(=C/c2ccc3cc(C)cc(C)c3[n+]2CC)Sc2cc(C)ccc21 | 5 | 81* | 151* | + | / | -15 | 89* | -93 | 135* | / | CSN5 deneddyl=16;MMP-2 counter-2=64*;Thrombin counter=23*
COc1ccc(NC(=O)C2CCCN(CCCc3ccccc3)C2)cc1OCC(C)C (stereo unspecified) | 1 | -2 | -10 | i | -5 | 3 | / | / | / | /
C=CC1=C(C(=O)O)N2C(=O)C(NC(=O)Cc3ccccc3)C2SC1 (stereo unspecified) | -1 | 54* | -56 | + | 3 | -1 | 34 | 31 | -20 | /
O=C1NC(=O)/C(=C\c2ccc(Cl)nc2)S1 | -3 | -3 | 1 | i | -1 | -7 | / | / | / | /
CCCCN1C(=O)/C(=C2/Sc3ccccc3N2C)S/C1=N\c1ncn[nH]1 | -13 | 45* | 46* | + | 21 | -2 | 97* | -52 | 62* | 75*
O=c1c(Cl)c(N/N=C/c2ccc(Cl)cc2)cnn1-c1ccccc1 | 3 | 28 | 39* | + | -1 | 5 | 17 | -15 | 2 | 45*
COCC(=O)N1CCC(Oc2ccc(C(=O)NC3CCOC(C)(C)C3)cc2)CC1 (stereo unspecified) | 9 | -2 | -2 | i | 0 | -1 | / | / | / | /
CCCC(C)NC(=O)CSc1nnc(-c2c[nH]c3ccccc23)o1 (stereo unspecified) | -8 | 1 | -5 | i | 1 | 3 | / | / | / | /
COc1ccc(-n2nc3c(N4CCC(C(=O)NCCc5ccco5)CC4)nnc(C)c3c2C)cc1 | 6 | 11 | 0 | i | 3 | -4 | / | / | / | /
Cc1ccc(-c2nc(NC(=O)CSc3cc(C)c4ccccc4n3)ns2)cc1 | -9 | 175* | 162* | + | -4 | 1 | -1 | -6 | 27 | 94*

Assay outcomes as filed in PubChem BioAssay.
